Measurements as given in ChEMBL document CHEMBL1153374, “Synthesis, anti-inflammatory, and antioxidant activities of 18beta-glycyrrhetinic acid derivatives as chemical mediators and xanthine oxidase inhibitors” (Bioorg Med Chem, 2009).
The source made the active and inactive calls. The rule behind the calls is not given here.

How the values were obtained:
[1] = molecular target: Xanthine dehydrogenase/oxidase (Homo sapiens, UniProt P47989); assay: Inhibition of xanthine oxidase
How it was run: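 Xanthine oxidase activity measured at 25 °C with xanthine as substrate, in 70 mM phosphate buffer (pH 7.5), following a modified published protocol. Compounds were taken from 30 mM DMSO stocks diluted in DMSO, with final DMSO below 0.5% (v/v).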

[2] = test system: Neutrophil; assay: Inhibition of fMLP/cytochalasin B-stimulated super oxide anion generation in Sprague-Dawley rat neutrophils; type: functional, cell-based
How it was run: (§1)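 Peripheral blood neutrophils were isolated from Sprague-Dawley rats. Stimulus was fMLP (0.3 µM) with cytochalasin B (5 µg/mL) for 30 min, or PMA (3 nM). Superoxide was measured as SOD-inhibitable cytochrome c reduction. DPI was the reference inhibitor. IC50 was taken from concentration–response curves; means ± SD, n = 3–6.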

[3] = test system: Radical scavenging activity; assay: Antioxidant activity assessed as DPPH radical scavenging activity; type: functional
[4] = test system: RAW264.7; assay: Inhibition of LPS-induced nitric oxide generation in mouse RAW264.7 cells pretreated 1 hr before LPS challenge by Griess method; type: functional, cell-based
How it was run: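 Plated RAW 264.7 cells were preincubated with compound for 1 h at 37 °C, then stimulated with LPS at 1 µg/mL for 24 h. Nitrite accumulated in the medium was measured by the Griess reaction. Results are % inhibition at a single concentration or IC50 from concentration curves. Data are means ± SD, n = 3–6. Final DMSO <0.5%.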

[5] = test system: Nucleic Acid; assay: Inhibition of superoxide anion induced DNA damage of Escherichia coli pBR322 at 300 uM by gel electrophoresis; type: functional
How it was run: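 Supercoiled pBR322 plasmid DNA (1 µg/µL) was exposed to xanthine (2 mM)/xanthine oxidase (0.7 U/mL) in 10 mM phosphate buffer, pH 7.4, with compound for 20 min at 37 °C. SOD and quercetin served as comparators. Mixtures were electrophoresed on 1.0% agarose with ethidium bromide (0.05 µg/mL) in TAE, 100 V, 30 min.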

[6] = test system: Neutrophil; assay: Inhibition of PMA-stimulated super oxide anion generation in Sprague-Dawley rat neutrophils; type: functional, cell-based; how it was run: as §1
[7] = test system: RAW264.7; assay: Inhibition of LPS-induced TNFalpha release in mouse RAW264.7 cells pretreated 1 hr before LPS challenge by enzyme immunoassay; type: functional, cell-based
How it was run: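 RAW 264.7 murine macrophages were incubated with compound (diluted from DMSO stock; final DMSO <0.5% v/v), then stimulated with LPS. Secreted TNF-α in culture supernatant was quantified by EIA kit. Data are means ± SD, n = 3–6. IC50 was taken from concentration–response curves.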

[8] = test system: RAW264.7; assay: Inhibition of LPS-induced iNOS protein expression in mouse RAW264.7 cells at 3 uM pretreated 1 hr before LPS challenge by Western blot; type: functional, cell-based
How it was run: (§2)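 RAW 264.7 cells were pretreated 1 h with compound at 3 or 10 µM, then given LPS at 50 ng/mL for 24 h. Cells were washed with PBS, lysed in Laemmli SDS buffer and run on 10% SDS–PAGE, then transferred to PVDF and blocked in 5% milk/TBST. Blots were probed with monoclonal anti-iNOS (1:1000, 1 h) and HRP anti-mouse IgG (1:10,000), with ECL detection.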

[9] = test system: RAW264.7; assay: Inhibition of LPS-induced iNOS protein expression in mouse RAW264.7 cells at 10 uM pretreated 1 hr before LPS challenge by Western blot; type: functional, cell-based; how it was run: as §2

Chain of Xanthine dehydrogenase/oxidase (P47989 whole entry): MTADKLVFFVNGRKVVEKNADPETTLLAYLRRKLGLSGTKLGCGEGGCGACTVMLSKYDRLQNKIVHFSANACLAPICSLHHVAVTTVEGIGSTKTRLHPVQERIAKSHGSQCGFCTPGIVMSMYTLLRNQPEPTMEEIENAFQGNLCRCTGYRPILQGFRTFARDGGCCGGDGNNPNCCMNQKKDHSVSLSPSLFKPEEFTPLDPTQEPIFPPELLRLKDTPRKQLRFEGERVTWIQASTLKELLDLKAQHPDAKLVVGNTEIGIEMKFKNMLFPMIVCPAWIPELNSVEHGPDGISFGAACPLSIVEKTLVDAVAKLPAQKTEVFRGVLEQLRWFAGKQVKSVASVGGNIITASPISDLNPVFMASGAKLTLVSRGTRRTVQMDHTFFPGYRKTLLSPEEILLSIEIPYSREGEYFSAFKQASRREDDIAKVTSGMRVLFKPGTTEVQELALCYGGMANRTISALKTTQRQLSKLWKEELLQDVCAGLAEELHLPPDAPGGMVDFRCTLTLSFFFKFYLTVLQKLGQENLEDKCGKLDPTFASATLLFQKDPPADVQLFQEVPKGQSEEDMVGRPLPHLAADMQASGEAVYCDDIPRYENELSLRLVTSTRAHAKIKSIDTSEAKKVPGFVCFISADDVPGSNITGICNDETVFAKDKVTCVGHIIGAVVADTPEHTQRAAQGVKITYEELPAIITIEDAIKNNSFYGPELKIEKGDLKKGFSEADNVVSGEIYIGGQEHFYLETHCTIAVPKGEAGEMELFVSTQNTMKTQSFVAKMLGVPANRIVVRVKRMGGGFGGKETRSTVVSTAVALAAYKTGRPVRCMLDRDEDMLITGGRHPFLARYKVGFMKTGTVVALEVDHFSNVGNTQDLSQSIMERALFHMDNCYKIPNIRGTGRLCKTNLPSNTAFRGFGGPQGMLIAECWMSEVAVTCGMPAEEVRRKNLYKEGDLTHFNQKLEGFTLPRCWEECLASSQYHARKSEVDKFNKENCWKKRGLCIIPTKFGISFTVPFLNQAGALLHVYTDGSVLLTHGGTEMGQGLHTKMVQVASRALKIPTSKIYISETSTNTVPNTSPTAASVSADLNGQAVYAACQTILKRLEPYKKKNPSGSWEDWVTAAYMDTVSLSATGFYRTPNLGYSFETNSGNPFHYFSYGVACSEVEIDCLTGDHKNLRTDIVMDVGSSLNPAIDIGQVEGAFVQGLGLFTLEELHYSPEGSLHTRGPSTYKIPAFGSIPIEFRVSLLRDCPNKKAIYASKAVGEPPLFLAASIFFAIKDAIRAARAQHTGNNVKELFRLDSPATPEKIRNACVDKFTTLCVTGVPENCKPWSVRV

| SMILES | IC50 [4] | IC50 [7] | inhibition [3] | inhibition [5] | inhibition [7] | also measured |
| --- | --- | --- | --- | --- | --- | --- |
| CC1(C)C(=O)CC[C@]2(C)[C@H]3C(=O)C=C4[C@@H]5C[C@@](C)(C(=O)O)CC[C@]5(C)CC[C@@]4(C)[C@]3(C)CC[C@@H]12 | > 30 µM |  | inactive | Active |  | inhibition (INH) [1]: Not Active; IC50 [2]: 10.3 µM; inhibition [2]: Dose-dependent effect |
| CC(=N)NCc1cccc(CN)c1 [1400W] | 1.5 µM |  |  |  |  |  |
| C=C(C)[C@@H]1CC[C@]2(C)[C@H](C(=O)C=C3[C@@H]4C[C@@](C)(C(=O)NC(C)C)CC[C@]4(C)CC[C@]32C)[C@@]1(C)CCC(=O)O |  |  | inactive | Active |  | IC50 [2]: 9.8 µM; inhibition [2]: Dose-dependent effect |
| C=C(C)[C@@H]1CC[C@]2(C)[C@H](C(=O)C=C3[C@@H]4C[C@@](C)(C(=O)O)CC[C@]4(C)CC[C@]32C)[C@@]1(C)CCC(=O)O |  |  | inactive | Active |  | IC50 [2]: 7 µM; inhibition [2]: Dose-dependent effect |
| Oc1ncnc2[nH]ncc12 [ALLOPURINOL] |  |  | inactive |  |  | inhibition (INH) [1]: Not Active |
| C=C(C)[C@@H]1CC[C@]2(C)[C@H](C(=O)C=C3[C@@H]4C[C@@](C)(C(=O)NC(C)C)CC[C@]4(C)CC[C@]32C)[C@@]1(C)CCC(=O)OC | 13.1 µM |  | inactive | Active |  | inhibition [8]: Active; inhibition [9]: Active; IC50 [6]: 15.6 µM; inhibition [6]: Dose-dependent effect |
| C=C(C)[C@@H]1CC[C@]2(C)[C@H](C(=O)C=C3[C@@H]4C[C@@](C)(C(=O)OC)CC[C@]4(C)CC[C@]32C)[C@@]1(C)CCC(=O)OC | > 30 µM |  |  |  |  |  |
| c1ccc2c(c1)[I+]c1ccccc1-2 [DIPHENYLENEIODONIUM CHLORIDE] |  |  |  |  |  | IC50 [2]: 2.7 µM; inhibition [2]: Dose-dependent effect; IC50 [6]: 1.8 µM; inhibition [6]: Dose-dependent effect |
| CC1(C)[C@@H](O)CC[C@]2(C)[C@H]3C(=O)C=C4[C@@H]5C[C@@](C)(C(=O)O)CC[C@]5(C)CC[C@@]4(C)[C@]3(C)CC[C@@H]12 [ENOXOLONE] |  | 1.3 µM |  |  | Dose-dependent effect |  |
| C=C(C)[C@@H]1CC[C@]2(C)[C@H](C(=O)C=C3[C@@H]4C[C@@](C)(C(=O)OC(C)C)CC[C@]4(C)CC[C@]32C)[C@@]1(C)CCC(=O)OC | > 30 µM |  |  |  |  |  |
| C=C(C)[C@@H]1CC[C@]2(C)[C@H](C(=O)C=C3[C@@H]4C[C@@](C)(C(=O)OCc5ccccc5)CC[C@]4(C)CC[C@]32C)[C@@]1(C)CCC(=O)O |  | 2.3 µM |  |  | Dose-dependent effect |  |
| C=C(C)[C@@H]1CC[C@]2(C)[C@H](C(=O)C=C3[C@@H]4C[C@@](C)(C(=O)Nc5ccccc5)CC[C@]4(C)CC[C@]32C)[C@@]1(C)CCC(=O)OC |  | 15.5 µM |  |  | Dose-dependent effect |  |
| COC(=O)[C@@]1(C)CC[C@]2(C)CC[C@]3(C)C(=CC(=O)[C@@H]4[C@@]5(C)CCC(=O)OC(C)(C)[C@@H]5CC[C@]43C)[C@@H]2C1 |  |  | inactive | Active |  | IC50 [6]: 12.9 µM; inhibition [6]: Dose-dependent effect |

Further lines, with some results ahead:

| IC50 [4] | IC50 [7] | SMILES | inhibition [3] | inhibition [5] | inhibition [7] | also measured |
| --- | --- | --- | --- | --- | --- | --- |
| > 30 µM | 13.7 µM | C=C(C)[C@@H]1CC[C@]2(C)[C@H](C(=O)C=C3[C@@H]4C[C@@](C)(C(=O)OCc5ccccc5)CC[C@]4(C)CC[C@]32C)[C@@]1(C)CCC(=O)OC | inactive | Active | Dose-dependent effect | IC50 [6]: 17 µM; inhibition [6]: Dose-dependent effect |
|  | 27.7 µM | C=C(C)[C@@H]1CC[C@]2(C)[C@H](C(=O)C=C3[C@@H]4C[C@@](C)(C(=O)Nc5ccccc5)CC[C@]4(C)CC[C@]32C)[C@@]1(C)CCC(=O)O |  |  | Dose-dependent effect |  |
|  | 26.5 µM | O=c1c(-c2ccc(O)cc2)coc2cc(O)cc(O)c12 [GENISTEIN] |  |  | Dose-dependent effect |  |
|  | 26.1 µM | C=C(C)[C@@H]1CC[C@]2(C)[C@H](C(=O)C=C3[C@@H]4C[C@@](C)(C(=O)OC)CC[C@]4(C)CC[C@]32C)[C@@]1(C)CCC(=O)O |  |  | Dose-dependent effect |  |
